The text below walks through data of ChEMBL document CHEMBL1121566, “Synthesis and aldose reductase inhibitory activity of 7-sulfamoylxanthone-2-carboxylic acids” (J Med Chem, 1980).

In general, inhibition refers to the relative decrease from the control value, in per cent.

The source made the active and inactive calls. No cut-off for these calls is given here.

Assay [1] addresses Aldo-keto reductase family 1 member B1 (Oryctolagus cuniculus) (UniProt P15122). The assay can be described thus: Antiallergic agent with Aldose reductase Inhibitory Activity at 10E-5 M concentration. In short, it runs like this:
(§1)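 Enzyme was from frozen rabbit lenses, homogenized in water and spun at 10000g. The 50–75% ammonium sulfate fraction was dissolved in 0.05 M NaCl. The assay used 0.067 M phosphate pH 6.0 and 2 × 10^-5 M NADPH, and was started with 5 × 10^-4 M D,L-glyceraldehyde (final). NADPH loss was followed at 340 nm for 2 min at 37 °C. Inhibitors were dissolved in minimal 0.1 N NaOH and diluted with water.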

Assay [2] has the same target. The assay can be described thus: Antiallergic agent with Aldose reductase Inhibitory Activity at 10E-6 M concentration. In short, it runs like this:
as §1

For assay [3] the target is unchanged. The experiment in a line: Percent inhibition of rabbit lens aldose reductase in vitro at 10E-4 M concentration. In short, it runs like this:
as §1

The test system of assay [4] is Aldose reductase (Oryctolagus cuniculus). The assay can be described thus: In vitro inhibitory activity towards rabbit lens aldose reductase; Active.

As for `O=C(O)c1ccc2oc3ccc(S(=O)(=O)O)cc3c(=O)c2c1`, the inhibition in assay [1] was 43%; in assay [2], 0%; in assay [3], 70%.
In the case of `O=C(O)c1ccc2oc3ccc(S(=O)(=O)N4CCOCC4)cc3c(=O)c2c1`, the inhibition turned out to be 6% in assay [1], 0% in assay [2] and 76% in assay [3].
The corresponding values for `CC(O)c1ccc2oc3ccc(C(=O)O)cc3c(=O)c2c1` (stereo not given) are 10%, 10% and 50%.
The corresponding values for `COC(C)c1ccc2oc3ccc(C(=O)O)cc3c(=O)c2c1` (stereo not given) are 6%, 0% and 70%.
As for `O=C(O)c1ccc2oc3ccc(S(=O)(=O)CCO)cc3c(=O)c2c1`, the values for the inhibition in assay [1], in assay [2] and in assay [3] were 77%, 50% and 96%, respectively.
The corresponding values for `CC(C)CN(C)S(=O)(=O)c1ccc2oc3ccc(C(=O)O)cc3c(=O)c2c1` are 75%, 25% and 95%.
In the case of `CC(C)NS(=O)(=O)c1ccc2oc3ccc(C(=O)O)cc3c(=O)c2c1`, the values for the inhibition in assay [1], in assay [2] and in assay [3] were 30%, 0% and 72%, respectively.
In the case of `O=C(O)c1ccc2oc3ccc(S(=O)(=O)NCCO)cc3c(=O)c2c1`, the values for the inhibition in assay [1], in assay [2] and in assay [3] were 38%, 0% and 79%, respectively.
Take `CN(CCO)S(=O)(=O)c1ccc2oc3ccc(C(=O)O)cc3c(=O)c2c1`: the inhibition entry in assay [4] was “Active”. Moreover, the inhibition in assay [1] was 96%; in assay [2] it was 83%; in assay [3], 100%.
Consider `NS(=O)(=O)c1ccc2oc3ccc(C(=O)O)cc3c(=O)c2c1`, for which the inhibition in assay [1] stood at 20%; in assay [2], 10%; in assay [3], 70%.
Taken in the same sequence, the figures for `C[S+]([O-])c1ccc2oc3ccc(C(=O)O)cc3c(=O)c2c1` (stereo not given) were 20%, 0% and 63%.
The corresponding values for `O=C(O)c1ccc2oc3ccc(OCC(O)CO)cc3c(=O)c2c1` (stereo not given) are 46%, 8% and 88%.
For `CCN(C)S(=O)(=O)c1ccc2oc3ccc(C(=O)O)cc3c(=O)c2c1`, the inhibition in assay [1] was 81%; in assay [2], 23%; in assay [3], 92%.
The corresponding values for `COCC[S+]([O-])c1ccc2oc3ccc(C(=O)O)cc3c(=O)c2c1` (stereo not given) are 12%, 4% and 65%.
With `O=c1c(O)c(-c2ccc(O)c(O)c2)oc2cc(O)cc(O)c12`, the inhibition in assay [1] was determined as 52%; in assay [2], 9%.
Turning to `CN(C)S(=O)(=O)c1ccc2oc3ccc(C(=O)O)cc3c(=O)c2c1`, in assay [4], the inhibition result was “Active”. Besides, the inhibition in assay [1] came to 87%; in assay [2], 67%; in assay [3], 94%.
In the case of `O=C(O)c1ccc2oc3ccc(S(=O)(=O)N(CCO)CCO)cc3c(=O)c2c1`, the inhibition stood at 49% in assay [1], 2% in assay [2] and 89% in assay [3].
`O=C(O)c1ccc2oc3ccccc3c(=O)c2c1`: the inhibition in assay [1] amounted to 10%; in assay [2], 0%; in assay [3], 20%.
The corresponding values for `O=C(O)c1ccc2oc3ccc(S(=O)(=O)N4CCCC4)cc3c(=O)c2c1` are 46%, 0% and 85%.
Taken in the same sequence, the figures for `CC(C)N(C)S(=O)(=O)c1ccc2oc3ccc(C(=O)O)cc3c(=O)c2c1` were 69%, 17% and 89%.
Taken in the same sequence, the figures for `O=C(O)c1ccc2oc3ccc([S+]([O-])CCO)cc3c(=O)c2c1` (stereo not given) were 50%, 17% and 87%.
As to `O=C(O)c1ccc2oc3ccc(SCCO)cc3c(=O)c2c1`, the inhibition was determined as 65% in assay [1], 7% in assay [2] and 93% in assay [3].
Regarding `CNS(=O)(=O)c1ccc2oc3ccc(C(=O)O)cc3c(=O)c2c1`, the inhibition in assay [1] turned out to be 40%; in assay [2] it was 25%; in assay [3] it was 75%.
